# Experimental data published in paper PMC5488297 (Chemistry (Weinheim an Der Bergstrasse, Germany), 2017).
# Legend:
# U87 β3‐KO (αVβ3−) cells = test: Anti‐proliferative activity, CellTiter-Glo ATP cell viability, U87 β3‐KO; format: cell-based; settings: Homo sapiens, 144 h
# Outline: (§1)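 U87 human glioblastoma cells were used alongside an isogenic U87 clone with the β3 integrin subunit gene deleted by CRISPR-Cas9. Absence of αVβ3 was confirmed by flow cytometry using anti-αVβ3 antibody LM609 plus a fluorescent secondary antibody. Cells were exposed to increasing concentrations of test compound for 144 h, with free paclitaxel run in parallel. Viability was read as cellular ATP by CellTiter-Glo. IC50 was taken as the concentration giving 50 % inhibition of viability.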
# [1] = test system: U87 (αVβ3+) and U87 β3‐KO (αVβ3−) cells; test: Targeting index / selectivity between U87 β3‐KO and U87 cells; format: cell-based, human; settings: for Targeting index (TI): [IC50(αVβ3−)/IC50(αVβ3+)]conjugate/[IC50(αVβ3−)/IC50(αVβ3+)]paclitaxel
# Outline: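 The targeting index uses IC50s from the 144 h CellTiter-Glo ATP viability assay on the isogenic U87 and U87 β3-KO (CRISPR-Cas9 β3 deletion) pair. The ratio IC50(β3-KO)/IC50(U87) for the conjugate is divided by the same ratio for free paclitaxel tested in parallel under identical conditions.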
# [2] = test system: U87 (αVβ3+) human glioblastoma cells; test: Anti‐proliferative activity, CellTiter-Glo ATP cell viability, U87; format: cell-based; settings: 144 h
# Outline: as §1
# purified αVβ3 receptor = purified αVβ3 receptor (Homo sapiens, UniProt P05106+P06756); test: Inhibition of biotinylated vitronectin binding to purified αVβ3 receptor
# purified αVβ3 receptor, sequence (P06756 891-1048): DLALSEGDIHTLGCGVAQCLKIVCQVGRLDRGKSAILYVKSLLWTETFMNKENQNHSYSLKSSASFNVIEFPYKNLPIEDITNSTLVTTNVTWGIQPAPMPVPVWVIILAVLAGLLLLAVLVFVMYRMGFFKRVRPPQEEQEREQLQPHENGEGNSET
# purified αVβ3 receptor, sequence (P06756 31-889): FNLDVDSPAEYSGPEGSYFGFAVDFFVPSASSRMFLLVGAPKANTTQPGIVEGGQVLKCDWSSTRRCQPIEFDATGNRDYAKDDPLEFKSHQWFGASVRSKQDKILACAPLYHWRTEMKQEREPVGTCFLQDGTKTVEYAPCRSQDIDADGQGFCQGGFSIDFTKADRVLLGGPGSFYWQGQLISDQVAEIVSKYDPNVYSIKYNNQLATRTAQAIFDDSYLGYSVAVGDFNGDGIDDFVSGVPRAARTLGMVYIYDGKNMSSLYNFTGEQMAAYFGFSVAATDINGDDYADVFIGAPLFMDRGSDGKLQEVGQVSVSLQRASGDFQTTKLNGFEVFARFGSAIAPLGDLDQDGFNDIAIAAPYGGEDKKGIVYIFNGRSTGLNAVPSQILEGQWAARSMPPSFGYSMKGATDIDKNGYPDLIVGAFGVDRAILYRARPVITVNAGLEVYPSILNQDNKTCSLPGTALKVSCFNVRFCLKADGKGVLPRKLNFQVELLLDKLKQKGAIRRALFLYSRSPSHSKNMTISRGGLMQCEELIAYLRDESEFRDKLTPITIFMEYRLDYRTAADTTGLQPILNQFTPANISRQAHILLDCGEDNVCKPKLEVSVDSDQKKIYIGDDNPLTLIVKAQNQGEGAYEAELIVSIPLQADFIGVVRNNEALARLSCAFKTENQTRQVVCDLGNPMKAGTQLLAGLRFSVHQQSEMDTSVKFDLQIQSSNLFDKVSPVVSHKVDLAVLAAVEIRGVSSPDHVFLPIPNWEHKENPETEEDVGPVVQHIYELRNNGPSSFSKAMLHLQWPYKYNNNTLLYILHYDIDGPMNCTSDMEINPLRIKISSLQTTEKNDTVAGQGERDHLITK
# purified αVβ3 receptor, sequence (P05106 27-788): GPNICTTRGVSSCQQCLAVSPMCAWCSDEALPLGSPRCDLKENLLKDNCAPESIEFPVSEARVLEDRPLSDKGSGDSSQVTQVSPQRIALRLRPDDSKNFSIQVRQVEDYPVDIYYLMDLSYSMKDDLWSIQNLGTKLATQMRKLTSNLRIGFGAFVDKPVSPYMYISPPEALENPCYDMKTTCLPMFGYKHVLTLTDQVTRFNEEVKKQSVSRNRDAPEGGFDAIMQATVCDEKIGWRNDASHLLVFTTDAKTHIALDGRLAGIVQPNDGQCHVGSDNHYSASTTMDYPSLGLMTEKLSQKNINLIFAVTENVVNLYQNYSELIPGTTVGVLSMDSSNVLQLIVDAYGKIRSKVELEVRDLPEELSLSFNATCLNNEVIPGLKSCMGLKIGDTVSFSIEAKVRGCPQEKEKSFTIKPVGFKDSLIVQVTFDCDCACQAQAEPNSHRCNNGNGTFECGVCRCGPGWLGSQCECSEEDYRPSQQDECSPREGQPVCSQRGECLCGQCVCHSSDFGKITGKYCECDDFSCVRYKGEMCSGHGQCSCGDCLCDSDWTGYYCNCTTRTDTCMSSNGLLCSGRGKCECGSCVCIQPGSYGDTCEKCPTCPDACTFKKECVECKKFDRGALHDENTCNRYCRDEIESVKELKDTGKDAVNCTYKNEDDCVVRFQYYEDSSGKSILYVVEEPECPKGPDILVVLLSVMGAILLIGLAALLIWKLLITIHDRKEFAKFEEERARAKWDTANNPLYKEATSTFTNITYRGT
# [3] = test system: integrin‐mediated cell infiltration processes; settings: cited from earlier work
# [4] = test system: FAK/Akt integrin‐activated transduction pathway; settings: cited from earlier work
compound,measurement,setting,value
CC(=O)O[C@H]1C(=O)[C@@]2(C)[C@H]([C@H](OC(=O)c3ccccc3)[C@]3(O)C[C@H](OC(=O)[C@H](O)[C@@H](NC(=O)c4ccccc4)c4ccccc4)C(C)=C1C3(C)C)[C@]1(OC(C)=O)CO[C@@H]1C[C@@H]2O [Paclitaxel],IC50,U87 β3‐KO (αVβ3−) cells,0.28 nM
same,times more effective on U87 β3‐KO cells (than on U87),[1]; 144 h,2.3 times
same,Targeting index (TI),[1]; 144 h,1
same,IC50,[2],0.64 nM
"CC(=O)O[C@H]1C(=O)[C@@]2(C)[C@H]([C@H](OC(=O)c3ccccc3)[C@]3(O)C[C@H](OC(=O)[C@H](OC(=O)N(C)CCN(C)C(=O)OCc4ccc(NC(=O)[C@H](C)NC(=O)[C@@H](NC(=O)CCCC(=O)NCc5ccc(CN6C(=O)[C@H]7CC(=O)N[C@H](C(=O)O)CC(=O)NCC(=O)N[C@@H](CCCNC(=N)N)C(=O)NC[C@H]6C(=O)N7)cc5)C(C)C)cc4)[C@@H](NC(=O)c4ccccc4)c4ccccc4)C(C)=C1C3(C)C)[C@]1(OC(C)=O)CO[C@@H]1C[C@@H]2O [compound 2, cyclo[DKP‐isoDGR]‐Val‐Ala‐PTX]",Targeting index (TI),[1]; 144 h,9.9
same,targeting ability (in words),[1]; two isogenic cancer cell lines expressing integrin αVβ3 at different levels,notable targeting ability
same,IC50,purified αVβ3 receptor,11 ± 0.2 nM
same,affinity for the purified integrin αVβ3 receptor (in words),purified αVβ3 receptor,low nanomolar affinity
"CC(=O)O[C@H]1C(=O)[C@@]2(C)[C@H]([C@H](OC(=O)c3ccccc3)[C@]3(O)C[C@H](OC(=O)[C@H](OC(=O)N(C)CCN(C)C(=O)OCc4ccc(NC(=O)[C@H](C)NC(=O)[C@@H](NC(=O)CCCC(=O)NCc5ccc(CN6C(=O)[C@H]7CC(=O)N[C@@H](CCCNC(=N)N)C(=O)NCC(=O)N[C@@H](CC(=O)O)C(=O)NC[C@H]6C(=O)N7)cc5)C(C)C)cc4)[C@@H](NC(=O)c4ccccc4)c4ccccc4)C(C)=C1C3(C)C)[C@]1(OC(C)=O)CO[C@@H]1C[C@@H]2O [compound 4, cyclo[DKP‐RGD]‐Val‐Ala‐PTX]",Targeting index (TI),[1]; 144 h,2.4
same,IC50,purified αVβ3 receptor,13.3 ± 3.6 nM
cyclo[DKP‐isoDGR] [compound 1],effect on integrin‐mediated cell infiltration processes,[3],inhibitory effects
same,effect on FAK/Akt integrin‐activated transduction pathway,[4],inhibitory effects
